Results collected from several papers.
Each line is one published result; the experiments were not run side by side.
Target: MAP/microtubule affinity-regulating kinase 4 (MARK4, Homo sapiens, UniProt Q96L34)
Residues used in one study (Q96L34 1-752): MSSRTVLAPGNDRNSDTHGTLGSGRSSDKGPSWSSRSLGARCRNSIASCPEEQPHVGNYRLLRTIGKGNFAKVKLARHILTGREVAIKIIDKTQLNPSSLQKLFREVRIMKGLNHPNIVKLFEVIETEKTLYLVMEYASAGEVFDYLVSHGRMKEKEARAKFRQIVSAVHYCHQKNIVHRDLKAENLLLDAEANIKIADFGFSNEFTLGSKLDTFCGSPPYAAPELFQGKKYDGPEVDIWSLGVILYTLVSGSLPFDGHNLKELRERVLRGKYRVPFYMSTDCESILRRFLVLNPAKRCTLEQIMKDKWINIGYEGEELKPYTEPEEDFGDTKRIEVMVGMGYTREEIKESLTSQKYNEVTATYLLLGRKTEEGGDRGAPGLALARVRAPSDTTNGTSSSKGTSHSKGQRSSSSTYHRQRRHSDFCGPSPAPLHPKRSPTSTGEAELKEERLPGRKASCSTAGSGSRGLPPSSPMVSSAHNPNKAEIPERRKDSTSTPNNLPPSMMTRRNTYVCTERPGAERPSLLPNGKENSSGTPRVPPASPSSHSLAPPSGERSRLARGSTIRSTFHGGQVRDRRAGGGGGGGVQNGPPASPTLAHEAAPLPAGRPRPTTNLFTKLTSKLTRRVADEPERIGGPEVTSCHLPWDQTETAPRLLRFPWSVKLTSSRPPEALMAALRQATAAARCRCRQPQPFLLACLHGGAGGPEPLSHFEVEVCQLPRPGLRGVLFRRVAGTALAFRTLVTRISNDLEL

SMILES | test | conditions | endpoint | result
CN1CCN(c2cnc3c(C4CCN(C(=O)c5ccc(OC(F)(F)F)cc5N)CC4)ncnc3c2)CC1 | cell-free assay, competition with immobilised ligand | 1 µM | remaining binding | 100%
O=C(NCCCNc1ccnc(Nc2cccc(NC(=O)N3CCCC3)c2)n1)C1CCC1 | enzyme activity, inhibitor, radiometric | 1 µM | remaining activity | 85%
FC(F)(F)Oc1cccc(-c2cnc3ccc(-c4ccncc4)nn23)c1 | enzyme activity, inhibitor, radiometric | 5 µM | activity vs control | 93%
C[C@H](c1cccc(C#N)c1)n1cc(Cl)cc(C(N)=O)c1=N | cell-free assay, competition with immobilised ligand | 1 µM | remaining binding | 99%
c1cc(CN2CCOCC2)cc(Nc2ncc(C3CC3)c(NCCc3c[nH]cn3)n2)c1 | enzyme activity, inhibitor, radiometric | 1 µM | remaining activity | 4%
N[C@@H]1CCN(c2nccc(-c3cnn4ncccc34)n2)C1 | binding | 1 µM | remaining binding | 100%
NS(=O)(=O)c1ccc(CNc2nc(Nc3cccc(CN4CCOCC4)c3)ncc2Br)cc1 | enzyme activity, inhibitor, radiometric | 1 µM | remaining activity | 61%
O=C1NC(=O)c2cc(Nc3ccc(F)cc3)c(Nc3ccc(F)cc3)cc21 | cell-free assay | 0.5 µM | remaining signal | 98.2%
COc1cc(/C=C/C(=O)CC(=O)/C=C/c2ccc(O)c(OC)c2)ccc1O | enzyme activity, inhibitor | 1 µM | activity vs control | 74%
O=C(Nc1cnn(-c2csc(C(=O)NC3COC3)c2)c1)Nc1ccccc1Cl | enzyme activity, inhibitor | 5 µM | remaining activity | 108%
NS(=O)(=O)c1ccc(CNc2nc(Nc3cccc(NC(=O)N4CCCC4)c3)ncc2Br)cc1 | enzyme activity, inhibitor, radiometric | 1 µM | remaining activity | 42%
CC(=O)N1CCC(c2ccc(C(=O)NC(=N)N)cc2C(F)(F)F)CC1 | cell-free assay, competition with immobilised ligand | 1 µM | remaining binding | 100%
COc1cc2ncnc(Nc3ccc(F)c(Cl)c3)c2cc1OCCCN1CCOCC1 | cell-free assay | 0.5 µM | remaining signal | 94.2%
Oc1cccc(-c2nc(N3CCOCC3)c3oc4ncccc4c3n2)c1 | enzyme activity, inhibitor | 10 µM | remaining activity | 108%
CCS(=O)(=O)c1cc2cc(C[C@@](O)(CC(C)(C)c3ccc(F)cc3C(N)=O)C(F)(F)F)[nH]c2cn1 | cell-free assay, competition with immobilised ligand | 1 µM | remaining binding | 100%
COc1cc2ncnc(Nc3ccc(Oc4ccccc4)c(C)c3C)c2cc1OC | enzyme activity, inhibitor | 1 µM | inhibition | -1%
Cc1nn(CC(F)(F)F)cc1Nc1ncc(C2CC2)c(NCc2ccc(S(N)(=O)=O)cc2)n1 | enzyme activity, inhibitor, radiometric | 1 µM | remaining activity | 110%
NS(=O)(=O)c1cc(NC(=O)Cc2ccccc2)ccc1Oc1cccc(Cl)c1 | cell-free assay, competition with immobilised ligand | 1 µM | remaining binding | 100%
NS(=O)(=O)c1ccc(CNc2ccnc(Nc3cccc(CN4CCOCC4)c3)n2)cc1 | enzyme activity, inhibitor, radiometric | 1 µM | remaining activity | 98%
CS(=O)(=O)NCC[C@H](NC(=O)c1cncc2c1cnn2-c1ccc(F)cc1)c1ccnc(S(C)(=O)=O)c1 | cell-free assay, competition with immobilised ligand | 1 µM | remaining binding | 78%
O=C(NCCCNc1nc(Nc2cccc(CN3CCOCC3)c2)ncc1C1CC1)C1CCC1 | enzyme activity, inhibitor, radiometric | 1 µM | remaining activity | 5%
O=C(O)[C@H]1[C@H](Cn2nnc3ccccc3c2=O)CC[C@@H]1C(=O)c1ccc(OCCC2CCOCC2)cc1 | cell-free assay, competition with immobilised ligand | 1 µM | remaining binding | 96%
COc1cc(Nc2c(C#N)cnc3cc(OCCCN4CCN(C)CC4)c(OC)cc23)c(Cl)cc1Cl | cell-free assay | 0.5 µM | remaining signal | 60.6%
c1cc(CN2CCOCC2)cc(Nc2nccc(NCCc3cnc[nH]3)n2)c1 | enzyme activity, inhibitor, radiometric | 1 µM | remaining activity | 68%
CCOCCn1cc(C(=O)Nc2ccc(-n3nc(-c4cccnc4)cc3C(F)(F)F)cn2)ccc1=O | cell-free assay, competition with immobilised ligand | 1 µM | remaining binding | 100%
